From publication PMC11485011 (Chemical Science, 2024)
“Also recorded” adds a separate entry of the source. Read-outs that look alike come from different tables or passages of the source.

Experiments:
hCB1R = hCB1R (Homo sapiens, UniProt P21554); experiment: [3H]CP55940 displacement assay, hCB1R CHO membranes; assay type: binding
In short: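 Competitive radioligand binding on membranes from CHO cells stably expressing hCB1R. Test compound displaces radioligand, and Ki is derived from that displacement. Selectivity calculated as Ki(CB1R)/Ki(CB2R). Means of at least three independent experiments, each in duplicate.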

hCB2R [1] = target: T1, hCB2R (Homo sapiens, UniProt P34972); experiment: [3H]CP55940 displacement assay, hCB2R CHO membranes; assay type: binding; details: for Ki: Ki hCB2R, [3H]CP55940 displacement, CHO membranes stably expressing hCB2R; for Selectivity, ratio of Ki (CB1R)/Ki (CB2R): hCB2R over hCB1R
hCB2R [2] = target: T1, hCB2R; experiment: HTRF cAMP assay in CHO cells stably expressing hCB2R; assay type: cell-based; details: for Function: hCB2R cAMP assay
In short: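 Cells stably expressing hCB2R; inhibition of cAMP accumulation read by HTRF. […] Emax expressed as % of the reference full agonist APD371. Means of four or seven independent experiments run in technical replicates.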

hCB2R-CHO cells [3] = experiment: endocytosis blocking study; assay type: cell-based, human; details: pretreatment 30 min with 0.4 M sucrose and 5 μg mL−1 filipin, probe 10 min
[4] = target: hCB2R overexpressing CHO cells (Homo sapiens, UniProt P34972); experiment: super-resolution confocal imaging, mean fluorescence intensity of labeled CB2R; assay type: cell-based; details: 0.8 μM probe, 15 min
In short: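 Live hCB2R-overexpressing CHO cells stained with fluorescent probe plus Hoechst 33342 nuclear counterstain. Cells optically sectioned by confocal laser-scanning microscopy with an Airyscan detector (super-resolution).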

hCB2R-CHO cells [5] = experiment: co-staining with LysoTracker, super-resolution confocal microscopy; assay type: cell-based, human; details: 15 min
In short: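 Live hCB2R-overexpressing CHO cells exposed for 15 min to the fluorescent probe together with LysoTracker as lysosome marker. Imaged by super-resolution confocal microscopy and channels merged to assess overlap. Three independent experiments, with five fields examined each.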

[6] = test system: primary human macrophages; experiment: confocal microscopy of primary human macrophages; assay type: cell-based; details: 0.8 μM, 15 min, endogenous CB2R
hCB2R [7] = target: T1, hCB2R; experiment: TR-FRET kinetic binding characterization on HEK293-hCB2R cell membranes
hCB2R [8] = target: T1, hCB2R; assay type: cell-based; details: 0.014 to 10 μM, live CHO cells hCB2R vs hCB1R and wt
hCB2R [9] = target: T1, hCB2R; assay type: cell-based; details: 5 µM inhibitor, 90 min preincubation; probes 12, 15, 18; hCB2R CHO cells
[10] = EC50 (column EC50 or IC50), agonists, HTRF cAMP assay, cells stably expressing hCB2R
[11] = normalized to reference full agonist APD371
[12] = read-out: IC50 (column EC50 or IC50), inverse agonists, HTRF cAMP assay, cells stably expressing hCB2R

Chain of hCB1R (P21554 whole entry): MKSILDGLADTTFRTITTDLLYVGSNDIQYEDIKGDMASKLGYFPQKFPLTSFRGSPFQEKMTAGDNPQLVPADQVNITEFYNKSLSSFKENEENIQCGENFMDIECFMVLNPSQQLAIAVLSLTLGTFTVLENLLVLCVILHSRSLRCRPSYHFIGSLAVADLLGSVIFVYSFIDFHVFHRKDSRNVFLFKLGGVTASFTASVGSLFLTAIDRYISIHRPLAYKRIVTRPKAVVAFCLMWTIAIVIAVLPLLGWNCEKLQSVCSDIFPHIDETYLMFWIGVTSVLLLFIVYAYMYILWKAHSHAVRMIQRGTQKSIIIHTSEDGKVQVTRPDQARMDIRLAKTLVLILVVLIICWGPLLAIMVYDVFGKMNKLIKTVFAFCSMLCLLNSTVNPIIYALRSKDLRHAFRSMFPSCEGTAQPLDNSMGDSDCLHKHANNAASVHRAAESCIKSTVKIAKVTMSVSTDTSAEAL
T1 sequence (P34972 whole entry): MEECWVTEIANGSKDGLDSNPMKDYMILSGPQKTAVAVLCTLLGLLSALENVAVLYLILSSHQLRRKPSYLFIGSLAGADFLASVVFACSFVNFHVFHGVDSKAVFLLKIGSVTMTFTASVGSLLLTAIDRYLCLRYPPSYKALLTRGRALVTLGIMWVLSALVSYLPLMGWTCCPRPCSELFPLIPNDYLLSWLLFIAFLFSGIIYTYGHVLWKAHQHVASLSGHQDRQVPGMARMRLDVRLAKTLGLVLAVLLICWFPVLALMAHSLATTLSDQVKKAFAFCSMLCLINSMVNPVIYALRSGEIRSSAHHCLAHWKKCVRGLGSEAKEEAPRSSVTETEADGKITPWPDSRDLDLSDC
Chain of hCB2R overexpressing CHO cells (P34972 whole entry): as above

Compound	Ki (hCB1R)	Ki (hCB2R [1])	Selectivity, ratio of Ki (CB1R)/Ki (CB2R) (hCB2R [1])	Emax (hCB2R [2]; CHO)	Function (hCB2R [2])	further results
CCC(CC)(NC(=O)c1ccc(N2CC(OC)C2)c(OC[C@H]2C[C@@H]2CO)n1)C(=O)NCCOCCOCCNC(=O)OC(C)(C)C [Compound 11b, TERT-BUTYL (3,3-DIETHYL-1-(6-(((1S,2S)-2-(HYDROXYMETHYL)CYCLOPROPYL)METHOXY)-5-(3-METHOXYAZETIDIN-1-YL)PYRIDIN-2-YL)-1,4-DIOXO-8,11-DIOXA-2,5-DIAZATRIDECAN-13-YL)CARBAMATE]	> 10000 nM	106 nM	>94	-63%	Inverse agonist	IC50 (hCB2R [2]): 88 nM
CCC(CC)(NC(=O)c1ccc(C2CC2)c(Cc2ccc(F)cc2)n1)C(=O)NCCOCCOCCNC(=O)OC(C)(C)C [Compound 10b, TERT-BUTYL (1-(5-CYCLOPROPYL-6-(4-FLUOROBENZYL)PYRIDIN-2-YL)-3,3-DIETHYL-1,4-DIOXO-8,11-DIOXA-2,5-DIAZATRIDECAN-13-YL)CARBAMATE]	466 nM	6 nM	78	83%	partial agonist	EC50 (hCB2R [2]; [10]): 49 nM
N-(1-(3',6'-BIS(DIMETHYLAMINO)-3-OXO-3H-SPIRO[ISOBENZOFURAN-1,9'-XANTHEN]-5/6-YL)-13-ETHYL-1,12-DIOXO-5,8-DIOXA-2,11-DIAZAPENTADECAN-13-YL)-6-(((1S,2S)-2-(HYDROXYMETHYL)CYCLOPROPYL)METHOXY)-5-(3-METHOXYAZETIDIN-1-YL)PICOLINAMIDE [Compound 16]					Inverse agonist	reduction of intracellular staining by endocytosis blockers (hCB2R-CHO cells [3]): without affecting; Emax (hCB2R [2]; [11]): −29%; IC50 (hCB2R [2]; [12]): 114 nM; MFI of labeled CB2R in intracellular compartments [4]: 340 ± 13 MFI; plasma membrane labelling intensity (MFI) of labeled CB2R [4]: 350 ± 4 MFI; co-localization with LysoTracker (hCB2R-CHO cells [5]): clear co-localization pattern; distribution pattern in human macrophages [6]: mainly localized on cellular membranes and partially in perinuclear dots; kinetic binding characterization (hCB2R [7]): fast association and appropriate residence time
CCC(CC)(NC(=O)c1ccc(C2CC2)c(Cc2ccc(F)cc2)n1)C(=O)NCCOCCOCCOCCOCCNC(=O)OC(C)(C)C [Compound 10d, TERT-BUTYL (1-(5-CYCLOPROPYL-6-(4-FLUOROBENZYL)PYRIDIN-2-YL)-3,3-DIETHYL-1,4-DIOXO-8,11,14,17-TETRAOXA-2,5-DIAZANONADECAN-19-YL)CARBAMATE]	1470 nM	144 nM	10			
CCC(CC)(NC(=O)c1ccc(C2CC2)c(Cc2ccc(F)cc2)n1)C(=O)NCCOCCOCCNC(=O)c1ccc2c(c1)C(=O)OC21c2ccc(N)c(S(=O)(=O)O)c2Oc2c1ccc(N)c2S(=O)(=O)O [Compound 14, 3',6'-DIAMINO-5-((1-(5-CYCLOPROPYL-6-(4-FLUOROBENZYL)PYRIDIN-2-YL)-3,3-DIETHYL-1,4-DIOXO-8,11-DIOXA-2,5-DIAZATRIDECAN-13-YL)CARBAMOYL)-3-OXO-3H-SPIRO[ISOBENZOFURAN-1,9'-XANTHENE]-4',5'-DISULFONIC ACID]				79%	partial agonism; also recorded: Partial agonist	EC50 (hCB2R [2]; [10]): 77 nM; selectivity and specificity for hCB2R in flow cytometry (hCB2R [8]): high selectivity even at very high concentrations
CCC(CC)(NC(=O)c1ccc(C2CC2)c(Cc2ccc(F)cc2)n1)C(=O)NCCOCCNC(=O)OC(C)(C)C [Compound 10a, TERT-BUTYL (2-(2-(2-(5-CYCLOPROPYL-6-(4-FLUOROBENZYL)PICOLINAMIDO)-2-ETHYLBUTANAMIDO)ETHOXY)ETHYL)CARBAMATE]	836 nM	28 nM	30			
CCC(CC)(NC(=O)c1ccc(C2CC2)c(Cc2ccc(F)cc2)n1)C(=O)NCCOCCOCCOCCNC(=O)OC(C)(C)C [Compound 10c, TERT-BUTYL (1-(5-CYCLOPROPYL-6-(4-FLUOROBENZYL)PYRIDIN-2-YL)-3,3-DIETHYL-1,4-DIOXO-8,11,14-TRIOXA-2,5-DIAZAHEXADECAN-16-YL)CARBAMATE]	748 nM	63 nM	12			
CCC(CC)(NC(=O)c1ccc(C2CC2)c(Cc2ccc(F)cc2)n1)C(=O)NCCOCCOCCNC(=O)c1ccc2c(c1)C1(OC2=O)c2ccc(N(C)C)cc2[Si](C)(C)c2cc(N(C)C)ccc21 [Compound 13, N-(1-(3,7-BIS(DIMETHYLAMINO)-5,5-DIMETHYL-3'-OXO-3'H,5H-SPIRO[DIBENZO[B,E]SILINE-10,1'-ISOBENZOFURAN]-6'-YL)-13-ETHYL-1,12-DIOXO-5,8-DIOXA-2,11-DIAZAPENTADECAN-13-YL)-5-CYCLOPROPYL-6-(4-FLUOROBENZYL)PICOLINAMIDE]				127%	full agonism; also recorded: Full agonist	EC50 (hCB2R [2]; [10]): 528 nM
CCC(CC)(NC(=O)c1ccc(N2CC(OC)C2)c(OC[C@H]2C[C@@H]2CO)n1)C(=O)NCCOCCNC(=O)OC(C)(C)C [Compound 11a, TERT-BUTYL (2-(2-(2-ETHYL-2-(6-(((1S,2S)-2-(HYDROXYMETHYL)CYCLOPROPYL)METHOXY)-5-(3-METHOXYAZETIDIN-1-YL)PICOLINAMIDO)BUTANAMIDO)ETHOXY)ETHYL)CARBAMATE]	> 10000 nM	2060 nM	>4			
N-(1-(3',6'-BIS(DIMETHYLAMINO)-3-OXO-3H-SPIRO[ISOBENZOFURAN-1,9'-XANTHEN]-5/6-YL)-13-ETHYL-1,12-DIOXO-5,8-DIOXA-2,11-DIAZAPENTADECAN-13-YL)-5-CYCLOPROPYL-6-(4-FLUOROBENZYL)PICOLINAMIDE [Compound 12]					partial agonism; also recorded: Partial agonist	reduction of intracellular staining by endocytosis blockers (hCB2R-CHO cells [3]): 70%; Emax (hCB2R [2]; [11]): 80%; EC50 (hCB2R [2]; read-out: EC50 (column EC50 or IC50), agonists, HTRF cAMP assay, cells stably expressing hCB2R): 82 nM; MFI of labeled CB2R in intracellular compartments [4]: 2575 ± 100 MFI; plasma membrane labelling intensity (MFI) of labeled CB2R [4]: 2090 ± 175 MFI; co-localization with LysoTracker (hCB2R-CHO cells [5]): partial overlap but no clear co-localization; distribution pattern in human macrophages [6]: widely distributed within the cell; kinetic binding characterization (hCB2R [7]): fast association and appropriate residence time
CC(C)(C)c1nc(N2CC[C@H](O)C2)c2nnn(Cc3nnnn3C3CC3)c2n1 [RO6871304]						blocking of fluorescent probe staining (hCB2R [9]): completely blocked the staining
3',6'-DIAMINO-5/6-((3,3-DIETHYL-1-(6-(((1S,2S)-2-(HYDROXYMETHYL)CYCLOPROPYL)METHOXY)-5-(3-METHOXYAZETIDIN-1-YL)PYRIDIN-2-YL)-1,4-DIOXO-8,11-DIOXA-2,5-DIAZATRIDECAN-13-YL)CARBAMOYL)-3-OXO-3H-SPIRO[ISOBENZOFURAN-1,9'-XANTHENE]-4',5'-DISULFONIC ACID [Compound 18]					Inverse agonist	Emax (hCB2R [2]; [11]): −26%; IC50 (hCB2R [2]; [12]): 262 nM; selectivity and specificity for hCB2R in flow cytometry (hCB2R [8]): high selectivity even at very high concentrations
CCC(CC)(NC(=O)c1ccc(N2CC(OC)C2)c(OC[C@H]2C[C@@H]2CO)n1)C(=O)NCCOCCOCCOCCNC(=O)OC(C)(C)C [Compound 11c, TERT-BUTYL (3,3-DIETHYL-1-(6-(((1S,2S)-2-(HYDROXYMETHYL)CYCLOPROPYL)METHOXY)-5-(3-METHOXYAZETIDIN-1-YL)PYRIDIN-2-YL)-1,4-DIOXO-8,11,14-TRIOXA-2,5-DIAZAHEXADECAN-16-YL)CARBAMATE]	> 10000 nM	> 10000 nM				
CCC(CC)(NC(=O)c1ccc(N2CC(OC)C2)c(OC[C@H]2C[C@@H]2CO)n1)C(=O)NCCOCCOCCNC(=O)c1ccc2c(c1)C1(OC2=O)c2ccc(N(C)C)cc2[Si](C)(C)c2cc(N(C)C)ccc21 [Compound 17, N-(1-(3,7-BIS(DIMETHYLAMINO)-5,5-DIMETHYL-3'-OXO-3'H,5H-SPIRO[DIBENZO[B,E]SILINE-10,1'-ISOBENZOFURAN]-6'-YL)-13-ETHYL-1,12-DIOXO-5,8-DIOXA-2,11-DIAZAPENTADECAN-13-YL)-6-(((1S,2S)-2-(HYDROXYMETHYL)CYCLOPROPYL)METHOXY)-5-(3-METHOXYAZETIDIN-1-YL)PICOLINAMIDE]				-29%	Inverse agonist	IC50 (hCB2R [2]): 129 nM
